Reference: ChEMBL document CHEMBL4145466, “Design, synthesis, and biological evaluation of novel combretastatin A-4 thio derivatives as microtubule targeting agents” (Eur J Med Chem, 2018)
Active and inactive are the calls of the source. No cut-off for these calls is given here.

Key:
MCF7 [1] = experiment: Cell cycle arrest in human MCF7 cells assessed as accumulation of cells at G2/M phase at 0.1 to 1 uM after 24 hrs by propidium iodide staining-based FACS analysis; type: functional
In short: (§1)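 Cells were seeded at 5 × 10^5 per well in DMEM with 10% FBS and left overnight, then exposed to 0.1, 0.5 or 1 µM for 24 h. DMSO served as the negative control and 50 nM camptothecin as the positive control. Cells were trypsinized, fixed in 70% ethanol for 30 min at 4 °C, stained with 50 µg/mL PI plus 100 µg/mL RNase A for 30 min in the dark, and analysed by flow cytometry. Results are mean ± SD of three experiments, compared by ANOVA with Dunnett's test.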

A-431 [2] = experiment: Cytotoxicity against human A431 cells after 48 hrs by MTT assay; type: functional, cell-based; details: A-431, 48 h
In short: (§2)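 Cells in DMEM with 10% FBS were plated at 2 × 10^4 per well and left overnight, then treated for 48 h at 0.6–20 µM (six concentrations) from 10 mM DMSO stocks. MTT was added for 2 h, and formazan was dissolved in DMSO and read at 570 nm. Viability was expressed as % of control, with IC50 taken from dose-response curves. Results are mean ± SD of three independent experiments.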

HeLa [3] = experiment: Cytotoxicity against human HeLa cells after 48 hrs by MTT assay; type: functional, cell-based; in short: as §2
MCF7 [4] = experiment: Cytotoxicity against human MCF7 cells after 48 hrs by MTT assay; type: functional, cell-based; details: MCF7, 48 h; in short: as §2
MDA-MB-231 [5] = experiment: Cytotoxicity against human MDA-MB-231 cells after 48 hrs by MTT assay; type: functional, cell-based; details: MDA-MB-231, 48 h; in short: as §2
A549 = experiment: Cytotoxicity against human A549 cells after 48 hrs by MTT assay; type: functional, cell-based; details: A549, 48 h
SK-OV-3 [6] = experiment: Cytotoxicity against human SKOV3 cells after 48 hrs by MTT assay; type: functional, cell-based; details: SK-OV-3, 48 h; in short: as §2
HaCaT [7] = experiment: Cytotoxicity against human HaCaT cells after 48 hrs by MTT assay; type: cell-based; in short: as §2
[8] = Cytotoxicity against human CCD39Lu cells after 48 hrs by MTT assay; type: cell-based; in short: as §2
[9] = Inhibition of porcine tubulin polymerization after 1 hr by spectrophotometric analysis; set-up: species or system Sus scrofa
In short: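 Polymerization was started by shifting from 4 °C to 37 °C, and absorbance was followed at 37 °C for 60 min. The vehicle served as control.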

SK-OV-3 [10] = experiment: Cell cycle arrest in human SKOV3 cells assessed as accumulation of cells at G2/M phase at 0.1 to 1 uM after 24 hrs by propidium iodide staining-based FACS analysis; type: functional; in short: as §1
A-431 [11] = experiment: Cell cycle arrest in human A431 cells assessed as accumulation of cells at G2/M phase at 0.1 to 1 uM after 24 hrs by propidium iodide staining-based FACS analysis; type: functional; in short: as §1
HaCaT [12] = experiment: Cell cycle arrest in human HaCaT cells assessed as accumulation of cells at G2/M phase at 0.1 to 1 uM after 24 hrs by propidium iodide staining-based FACS analysis; in short: as §1
MDA-MB-231 [13] = experiment: Cell cycle arrest in human MDA-MB-231 cells assessed as accumulation of cells at G2/M phase at 0.1 to 1 uM after 24 hrs by propidium iodide staining-based FACS analysis; type: functional; in short: as §1
Tubulin [14] = experiment: Inhibition of tubulin polymerization in human HaCaT cells assessed as micronuclei formation at 1 uM after 24 hrs by ELISA; type: cell-based
Tubulin [15] = experiment: Inhibition of tubulin polymerization in human HaCaT cells assessed as micronuclei formation at 1 uM after 24 hrs by Hoechst 33258/FITC staining-based […]; type: cell-based
In short: (§3)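 Cells seeded at 12.5 × 10^4 per well and exposed to 1 µM compound for 24 h. Nuclei were stained with Hoechst 33258 (10 µg/mL, 30 min, 37 °C), then fixed in 4% formaldehyde/PBS (15 min, RT). Cells were permeabilized with 1% Triton X-100, blocked with 2% BSA/PBS for 1 h, and incubated with anti-α-tubulin-FITC (1:50) overnight at 4 °C. Imaged by fluorescence microscopy.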

HaCaT [16] = experiment: Induction of apoptosis in human HaCaT cells after 24 hrs by FITC Annexin V/propidium iodide staining-based FACScan flow cytometric analysis; type: cell-based
In short: (§4)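 After 24 h of compound exposure, 1 × 10^6 cells were labelled with annexin V-FITC and PI for 15 min at 25 °C in the dark. They were read on a FACScan with 488 nm excitation, detecting FITC at 525 nm and PI at 620 nm. Results are mean ± SD of three independent experiments, with Dunnett's test against control.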

MCF7 [17] = experiment: Induction of apoptosis in human MCF7 cells after 24 hrs by FITC Annexin V/propidium iodide staining-based FACScan flow cytometric analysis; type: functional, cell-based; in short: as §4
MDA-MB-231 [18] = experiment: Induction of apoptosis in human MDA-MB-231 cells after 24 hrs by FITC Annexin V/propidium iodide staining-based FACScan flow cytometric analysis; type: functional, cell-based; in short: as §4
HeLa [19] = experiment: Induction of apoptosis in human HeLa cells after 24 hrs by FITC Annexin V/propidium iodide staining-based FACScan flow cytometric analysis; type: functional, cell-based; in short: as §4
SK-OV-3 [20] = experiment: Induction of apoptosis in human SKOV3 cells after 24 hrs by FITC Annexin V/propidium iodide staining-based FACScan flow cytometric analysis; type: functional, cell-based; in short: as §4
A-431 [21] = experiment: Induction of apoptosis in human A431 cells after 24 hrs by FITC Annexin V/propidium iodide staining-based FACScan flow cytometric analysis; type: functional, cell-based; in short: as §4
A-431 [22] = experiment: Induction of apoptosis in human A431 cells assessed as increase in histone-associated DNA fragments in mononucleosomes at 0.1 uM after 24 hrs by ELISA; type: functional, cell-based
In short: (§5)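 Cells (2 × 10^4) were incubated for 24 h at 0.1, 0.5 or 1 µM, lysed and centrifuged. Supernatants went onto a streptavidin plate with anti-histone-biotin and anti-DNA-peroxidase for 2 h, followed by ABTS for 30 min and a reading at 405 nm. Nucleosome content was expressed as an enrichment factor, as mean ± SD of three experiments.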

HaCaT [23] = experiment: Induction of apoptosis in human HaCaT cells assessed as increase in histone-associated DNA fragments in mononucleosomes at 0.1 uM after 24 hrs by ELISA; type: cell-based
In short: (§6)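 HaCaT cells (2 × 10^4), grown in DMEM with 10% FBS, penicillin/streptomycin and 2 mM L-glutamine, exposed to compound (DMSO stock) for 24 h. Cells lysed, supernatant taken after centrifugation and incubated 2 h on a streptavidin-coated plate with anti-histone-biotin and anti-DNA-peroxidase. ABTS added for 30 min, A405 read. Output is enrichment factor vs control, mean ± SD of three independent experiments.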

HeLa [24] = experiment: Induction of apoptosis in human HeLa cells assessed as increase in histone-associated DNA fragments in mononucleosomes at 0.1 uM after 24 hrs by ELISA; type: functional, cell-based; in short: as §5
MCF7 [25] = experiment: Induction of apoptosis in human MCF7 cells assessed as increase in histone-associated DNA fragments in mononucleosomes at 0.1 uM after 24 hrs by ELISA; type: functional, cell-based; in short: as §5
MDA-MB-231 [26] = experiment: Induction of apoptosis in human MDA-MB-231 cells assessed as increase in histone-associated DNA fragments in mononucleosomes at 0.1 uM after 24 hrs by ELISA; type: functional, cell-based; in short: as §5
SK-OV-3 [27] = experiment: Induction of apoptosis in human SKOV3 cells assessed as increase in histone-associated DNA fragments in mononucleosomes at 0.1 uM after 24 hrs by ELISA; type: functional, cell-based; in short: as §5
A-431 [28] = experiment: Induction of apoptosis in human A431 cells assessed as increase in histone-associated DNA fragments in oligonucleosomes at 0.1 uM after 24 hrs by ELISA; type: functional, cell-based; in short: as §5
HaCaT [29] = experiment: Induction of apoptosis in human HaCaT cells assessed as increase in histone-associated DNA fragments in oligonucleosomes at 0.1 uM after 24 hrs by ELISA; type: cell-based; in short: as §6
HeLa [30] = experiment: Induction of apoptosis in human HeLa cells assessed as increase in histone-associated DNA fragments in oligonucleosomes at 0.1 uM after 24 hrs by ELISA; type: functional, cell-based; in short: as §5
MCF7 [31] = experiment: Induction of apoptosis in human MCF7 cells assessed as increase in histone-associated DNA fragments in oligonucleosomes at 0.1 uM after 24 hrs by ELISA; type: functional, cell-based; in short: as §5
MDA-MB-231 [32] = experiment: Induction of apoptosis in human MDA-MB-231 cells assessed as increase in histone-associated DNA fragments in oligonucleosomes at 0.1 uM after 24 hrs by ELISA; type: functional, cell-based; in short: as §5
SK-OV-3 [33] = experiment: Induction of apoptosis in human SKOV3 cells assessed as increase in histone-associated DNA fragments in oligonucleosomes at 0.1 uM after 24 hrs by ELISA; type: functional, cell-based; in short: as §5
Tubulin [34] = experiment: Inhibition of tubulin polymerization in human HaCaT cells assessed as perturbation in cytoskeleton structure at 1 uM after 24 hrs by ELISA; type: cell-based
Tubulin [35] = experiment: Inhibition of tubulin polymerization in human HaCaT cells assessed as perturbation in cytoskeleton structure at 1 uM after 24 hrs by Hoechst 33258/FITC staining-based […]; type: cell-based; in short: as §3

SMILES: COc1ccc(/C=C\c2cc(OC)c(OC)c(OC)c2)cc1O [COMBRETASTATIN A4]
- Activity (MCF7 [1]): Active
- IC50 (A-431 [2]): 250 nM
- IC50 (HeLa [3]): 110 nM
- IC50 (MCF7 [4]): 170 nM
- IC50 (MDA-MB-231 [5]): 560 nM
- IC50 (A549): > 20000 nM
- IC50 (SK-OV-3 [6]): 380 nM
- IC50 (HaCaT [7]): 190 nM
- IC50 [8]: 9 nM
- IC50 [9]: 2720 nM
- Activity (SK-OV-3 [10]): Active
- Activity (A-431 [11]): Active
- Activity (HaCaT [12]): Toxic
- Activity (MDA-MB-231 [13]): Active
- inhibition (INH) (Tubulin [14]): Active
- inhibition (INH) (Tubulin [15]): Active
- Activity (HaCaT [16]): Dose-dependent effect
- Activity (MCF7 [17]): Dose-dependent effect
- Activity (MDA-MB-231 [18]): Dose-dependent effect
- Activity (HeLa [19]): Dose-dependent effect
- Activity (SK-OV-3 [20]): Dose-dependent effect
- Activity (A-431 [21]): Dose-dependent effect
- Activity (A-431 [22]): Active
- Activity (HaCaT [23]): Toxic
- Activity (HeLa [24]): Active
- Activity (MCF7 [25]): Active
- Activity (MDA-MB-231 [26]): Active
- Activity (SK-OV-3 [27]): Active
- Activity (A-431 [28]): Active
- Activity (HaCaT [29]): Toxic
- Activity (HeLa [30]): Active
- Activity (MCF7 [31]): Active
- Activity (MDA-MB-231 [32]): Active
- Activity (SK-OV-3 [33]): Active
- inhibition (INH) (Tubulin [34]): Active
- inhibition (INH) (Tubulin [35]): Active
